Laboratory results: ChEMBL document CHEMBL4689842, “EUbOPEN Chemogenomics Library wave 1” (2021)

System: Fibroblast
Experiment: Multiplex assay against human fibroblast
Assay type: toxicity, cell-based
Procedure, shortened: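 Cells were classed with CellPathfinder machine-learning gating, first as Hoechst high-intensity objects or normal cells, then (normal cells) as healthy, pyknosed or fragmented nuclei, and finally (pyknosed cells) as mitotic or apoptotic. Staining of live cells at seeding used Hoechst33342, BioTracker Green Microtubule Cytoskeleton Dye, MitoTracker Red and Annexin V Alexa Fluor 680, with imaging on a CQ1 microscope at 37°C and 5% CO2 after compound addition. Tubulin, mitochondrial-mass and membrane-permeability phenotypes are per cents of healthy-nucleus cells.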

[1] = 12 h, 1 µM, compound concentration 1 uM, replicate 1
[2] = 12 h, 1 µM, compound concentration 1 uM, replicate 2
[3] = 12 h, 10 µM, compound concentration 10 uM, replicate 1
[4] = 12 h, 10 µM, compound concentration 10 uM, replicate 2
[5] = 24 h, 1 µM, compound concentration 1 uM, replicate 1
[6] = 24 h, 1 µM, compound concentration 1 uM, replicate 2
[7] = 24 h, 10 µM, compound concentration 10 uM, replicate 1
[8] = 24 h, 10 µM, compound concentration 10 uM, replicate 2
[9] = 48 h, 1 µM, compound concentration 1 uM, replicate 1
[10] = 48 h, 1 µM, compound concentration 1 uM, replicate 2
[11] = 48 h, 10 µM, compound concentration 10 uM, replicate 1
[12] = 48 h, 10 µM, compound concentration 10 uM, replicate 2

Compound: O=C(Cc1ccc(-c2ccc(OCCN3CCOCC3)cc2)cn1)NCc1ccccc1 [TIRBANIBULIN]
- Population Apoptotic (%) [1]: 71%
- Population Fragmented Nuclei (%) [1]: 20%
- Population Healthy Nuclei (%) [1]: 47%
- Population Hoechst High Intensity Objects (%) [1]: 16%
- Population Membrane Permeable-Phenotype (%) [1]: 18%
- Population Mitochondria Different-Phenotype (%) [1]: 9%
- Population Mitotic Cells (%) [1]: 28%
- Population Normal (%) [1]: 83%
- Population Pyknosed Nuclei (%) [1]: 31%
- Population Tubulin-Different-Phenotype (%) [1]: 12%
- Total Cell Count [1]: 80
- Population Apoptotic (%) [2]: 0%
- Population Fragmented Nuclei (%) [2]: 5%
- Population Healthy Nuclei (%) [2]: 90%
- Population Hoechst High Intensity Objects (%) [2]: 12%
- Population Membrane Permeable-Phenotype (%) [2]: 9%
- Population Mitochondria Different-Phenotype (%) [2]: 21%
- Population Mitotic Cells (%) [2]: 100%
- Population Normal (%) [2]: 87%
- Population Pyknosed Nuclei (%) [2]: 4%
- Total Cell Count [2]: 108
- Population Apoptotic (%) [3]: 66%
- Population Fragmented Nuclei (%) [3]: 30%
- Population Healthy Nuclei (%) [3]: 39%
- Population Hoechst High Intensity Objects (%) [3]: 15%
- Population Membrane Permeable-Phenotype (%) [3]: 17%
- Population Mitochondria Different-Phenotype (%) [3]: 13%
- Population Mitotic Cells (%) [3]: 33%
- Population Normal (%) [3]: 84%
- Population Pyknosed Nuclei (%) [3]: 29%
- Population Tubulin-Different-Phenotype (%) [3]: 28%
- Total Cell Count [3]: 134
- Population Apoptotic (%) [4]: 50%
- Population Fragmented Nuclei (%) [4]: 13%
- Population Healthy Nuclei (%) [4]: 78%
- Population Hoechst High Intensity Objects (%) [4]: 10%
- Population Membrane Permeable-Phenotype (%) [4]: 4%
- Population Mitochondria Different-Phenotype (%) [4]: 19%
- Population Mitotic Cells (%) [4]: 50%
- Population Normal (%) [4]: 89%
- Population Pyknosed Nuclei (%) [4]: 7%
- Population Tubulin-Different-Phenotype (%) [4]: 12%
- Total Cell Count [4]: 81
- Population Apoptotic (%) [5]: 57%
- Population Fragmented Nuclei (%) [5]: 29%
- Population Healthy Nuclei (%) [5]: 44%
- Population Hoechst High Intensity Objects (%) [5]: 14%
- Population Membrane Permeable-Phenotype (%) [5]: 37%
- Population Mitochondria Different-Phenotype (%) [5]: 9%
- Population Mitotic Cells (%) [5]: 42%
- Population Normal (%) [5]: 85%
- Population Pyknosed Nuclei (%) [5]: 26%
- Population Tubulin-Different-Phenotype (%) [5]: 18%
- Total Cell Count [5]: 84
- Population Apoptotic (%) [6]: 61%
- Population Fragmented Nuclei (%) [6]: 16%
- Population Healthy Nuclei (%) [6]: 66%
- Population Hoechst High Intensity Objects (%) [6]: 9%
- Population Membrane Permeable-Phenotype (%) [6]: 6%
- Population Mitochondria Different-Phenotype (%) [6]: 44%
- Population Mitotic Cells (%) [6]: 38%
- Population Normal (%) [6]: 90%
- Population Pyknosed Nuclei (%) [6]: 17%
- Population Tubulin-Different-Phenotype (%) [6]: 10%
- Total Cell Count [6]: 155
- Population Apoptotic (%) [7]: 54%
- Population Fragmented Nuclei (%) [7]: 42%
- Population Healthy Nuclei (%) [7]: 37%
- Population Hoechst High Intensity Objects (%) [7]: 13%
- Population Membrane Permeable-Phenotype (%) [7]: 17%
- Population Mitochondria Different-Phenotype (%) [7]: 8%
- Population Mitotic Cells (%) [7]: 45%
- Population Normal (%) [7]: 86%
- Population Pyknosed Nuclei (%) [7]: 20%
- Population Tubulin-Different-Phenotype (%) [7]: 35%
- Total Cell Count [7]: 138
- Population Apoptotic (%) [8]: 66%
- Population Fragmented Nuclei (%) [8]: 19%
- Population Healthy Nuclei (%) [8]: 57%
- Population Hoechst High Intensity Objects (%) [8]: 10%
- Population Membrane Permeable-Phenotype (%) [8]: 10%
- Population Mitochondria Different-Phenotype (%) [8]: 40%
- Population Mitotic Cells (%) [8]: 33%
- Population Normal (%) [8]: 89%
- Population Pyknosed Nuclei (%) [8]: 23%
- Population Tubulin-Different-Phenotype (%) [8]: 13%
- Total Cell Count [8]: 82
- Population Apoptotic (%) [9]: 50%
- Population Fragmented Nuclei (%) [9]: 40%
- Population Healthy Nuclei (%) [9]: 47%
- Population Hoechst High Intensity Objects (%) [9]: 14%
- Population Membrane Permeable-Phenotype (%) [9]: 31%
- Population Mitochondria Different-Phenotype (%) [9]: 2%
- Population Mitotic Cells (%) [9]: 50%
- Population Normal (%) [9]: 85%
- Population Pyknosed Nuclei (%) [9]: 12%
- Population Tubulin-Different-Phenotype (%) [9]: 7%
- Total Cell Count [9]: 94
- Population Apoptotic (%) [10]: 71%
- Population Fragmented Nuclei (%) [10]: 35%
- Population Healthy Nuclei (%) [10]: 59%
- Population Hoechst High Intensity Objects (%) [10]: 10%
- Population Membrane Permeable-Phenotype (%) [10]: 18%
- Population Mitochondria Different-Phenotype (%) [10]: 7%
- Population Mitotic Cells (%) [10]: 28%
- Population Normal (%) [10]: 89%
- Population Pyknosed Nuclei (%) [10]: 4%
- Population Tubulin-Different-Phenotype (%) [10]: 15%
- Total Cell Count [10]: 170
- Population Apoptotic (%) [11]: 48%
- Population Fragmented Nuclei (%) [11]: 38%
- Population Healthy Nuclei (%) [11]: 34%
- Population Hoechst High Intensity Objects (%) [11]: 17%
- Population Membrane Permeable-Phenotype (%) [11]: 21%
- Population Mitochondria Different-Phenotype (%) [11]: 7%
- Population Mitotic Cells (%) [11]: 51%
- Population Normal (%) [11]: 82%
- Population Pyknosed Nuclei (%) [11]: 26%
- Population Tubulin-Different-Phenotype (%) [11]: 29%
- Total Cell Count [11]: 143
- Population Apoptotic (%) [12]: 66%
- Population Fragmented Nuclei (%) [12]: 44%
- Population Healthy Nuclei (%) [12]: 53%
- Population Membrane Permeable-Phenotype (%) [12]: 15%
- Population Mitochondria Different-Phenotype (%) [12]: 5%
- Population Mitotic Cells (%) [12]: 33%
- Population Pyknosed Nuclei (%) [12]: 2%
- Population Tubulin-Different-Phenotype (%) [12]: 22%
- Total Cell Count [12]: 164
